The record followed here is ChEMBL document CHEMBL4376900, “Structure-Activity Relationship of Antischistosomal Ozonide Carboxylic Acids” (J Med Chem, 2020).

Structures are written as SMILES. Converted amounts (≈) assume the structure as drawn. Bounds are passed on as bounds.

In data set [1] the test system is Schistosoma mansoni. The data set can be described thus: Antischistosomal activity against Schistosoma mansoni infected in mouse assessed as reduction in juvenile worm burden at 200 mg/kg, po administered as single dose relative to control. The class given is functional. Further details: scale not given: the % may be the effect or the level left. The procedure, abridged:
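Female NMRI mice, 4 weeks old, infected subcutaneously with about 100 S. mansoni cercariae. Juvenile-stage treatment was a single oral dose on day 21 post-infection in 7% v/v Tween 80 / 3% v/v ethanol (10 mL/kg). Untreated infected mice (n = 8) served as controls. Necropsy by CO2 21 days post-treatment, with worms picked, sexed and counted.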

The nature of data set [2]: Kinetic solubility in pH 6.5 phosphate buffer incubated for 30 mins by nephelometry. Format: physicochemical. The settings on record: read-out: Kinetic_solubility. The procedure, abridged: (§1)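 DMSO stocks (10 mg/mL) diluted into pH 6.5 phosphate buffer or 0.01 M HCl (about pH 2.0) at 1% final DMSO. After 30 min, a solubility range was determined by nephelometry.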
For another data set, the target named is Albumin (Homo sapiens, UniProt P02768). In words: Protein binding to human albumin by HPLC analysis. Format: ADME. Conditions: isolated protein. The procedure, abridged:
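Binding estimated chromatographically using a gradient HPLC method derived from the Valko approach.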

Data set [3] is described as follows: Kinetic solubility in pH 2.0 0.01M HCl buffer incubated for 30 mins by nephelometry. Conditions: read-out: Kinetic_solubility. The class given is physicochemical. The procedure, abridged:
as §1

A short description of data set [4]: Partition coefficient, logD of the compound at pH 7.4 by HPLC analysis. The class given is physicochemical. The settings on record: octanol/water.
A further data set deals with U2OS. The data set can be described thus: Cytotoxicity in human U2OS assessed as reduction in cell viability up to 50 uM incubated for 24 hrs by Alamar blue sye based assay. The procedure, abridged: (§2)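 Cells maintained in D10 medium were grown to confluence, then exposed to increasing compound concentrations (0–100 μM) for 24 h. Alamar blue (10 mM) was then added for 4 h, and viability was read as fluorescence.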

A short description of data set [5]: Intrinsic clearance in human liver microsomes in presence of NADPH-regenerating system incubated over 60 mins. Format: ADME, Microsome. The settings on record: read-out: CLH. The procedure, abridged: (§3)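 Compounds incubated at 37 °C with liver microsomes at 0.4 mg/mL protein. Reaction started by adding an NADPH-regenerating system and quenched with acetonitrile containing diazepam internal standard at several time points over 60 min. No-NADPH controls were quenched at 2, 30 and 60 min.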
Background: Microsomes from liver hold many membrane-bound enzymes, among them those of drug oxidation.

Data set [6] in a line: Cytotoxicity in human HC04 assessed as reduction in cell viability up to 50 uM incubated for 24 hrs by Alamar blue sye based assay. The procedure, abridged:
as §2
For orientation: Alamar Blue is a resazurin reagent that responds to reducing activity.

The subject of a further data set is HEK-293T. In words: Cytotoxicity in human HEK293T assessed as reduction in cell viability up to 50 uM incubated for 24 hrs by Alamar blue sye based assay. The procedure, abridged:
as §2

The test system of a further data set is HFF. In words: Cytotoxicity in HFF assessed as reduction in cell viability up to 50 uM incubated for 24 hrs by Alamar blue sye based assay. The settings on record: human. The procedure, abridged: as §2
Data set [7] deals with Schistosoma mansoni. The data set can be described thus: Antischistosomal activity against Schistosoma mansoni infected in NMRI mouse assessed as reduction in total adult worm burden at 400 mg/kg, po administered as single dose starting on day 49 post-infection and measured at 28 days post treatment relative to control. Format: functional. Also noted: scale not given: the % may be the effect or the level left.

Data set [8] can be described thus: Intrinsic clearance in mouse liver microsomes in presence of NADPH-regenerating system incubated over 60 mins. Format: ADME, Microsome. Conditions: read-out: CLH. The procedure, abridged:
as §3

Data set [9] has as its system Schistosoma mansoni. In words: Antischistosomal activity against Schistosoma mansoni. The class given is functional, organism-based.
Data set [10] has as its system Schistosoma mansoni. The data set can be described thus: Antischistosomal activity against Schistosoma mansoni infected in mouse assessed as reduction in adult worm burden at 400 mg/kg, po administered as single dose relative to control. Format: functional. Also noted: scale not given: the % may be the effect or the level left.
In data set [11] the test system is Schistosoma japonicum. The data set can be described thus: Antischistosomal activity against Schistosoma japonicum infected in mouse assessed as reduction in adult worm burden at 400 mg/kg, po administered as single dose relative to control. Format: functional. Further details: scale not given: the % may be the effect or the level left.
Another data set has as its system Schistosoma haematobium. In words: Antischistosomal activity against Schistosoma haematobium infected in mouse assessed as reduction in adult worm burden at 400 mg/kg, po administered as single dose relative to control. Format: functional. Further details: scale not given: the % may be the effect or the level left.
For data set [12], the system named is Schistosoma japonicum. The data set can be described thus: Antischistosomal activity against Schistosoma japonicum. Format: functional, organism-based.

Chain of Albumin (P02768 whole entry): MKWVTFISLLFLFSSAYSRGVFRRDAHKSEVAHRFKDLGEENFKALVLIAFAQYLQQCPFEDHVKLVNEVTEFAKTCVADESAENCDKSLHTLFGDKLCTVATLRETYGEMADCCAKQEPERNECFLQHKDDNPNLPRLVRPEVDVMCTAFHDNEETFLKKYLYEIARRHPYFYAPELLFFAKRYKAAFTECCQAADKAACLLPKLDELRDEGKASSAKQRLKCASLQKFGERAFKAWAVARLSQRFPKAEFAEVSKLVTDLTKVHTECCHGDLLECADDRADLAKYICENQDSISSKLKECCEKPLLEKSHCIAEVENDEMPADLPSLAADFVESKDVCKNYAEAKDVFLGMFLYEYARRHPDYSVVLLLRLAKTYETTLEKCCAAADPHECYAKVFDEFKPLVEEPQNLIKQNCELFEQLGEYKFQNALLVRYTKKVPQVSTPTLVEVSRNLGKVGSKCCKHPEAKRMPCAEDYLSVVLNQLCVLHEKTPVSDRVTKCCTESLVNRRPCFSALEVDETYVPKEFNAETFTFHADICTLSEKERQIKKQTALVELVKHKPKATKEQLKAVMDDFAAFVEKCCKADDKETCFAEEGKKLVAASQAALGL

For `O=C(O)c1ccc([C@H]2CC[C@]3(CC2)OOC2(O3)C3CC4CC(C3)CC2C4)cc1` (stereo not given in full), the Activity in the data set on Schistosoma mansoni [1] came to 100%. Further, the solubility kinetic at 0.5 h was below 3.1 µg/mL in data set [2] and below 1.6 µg/mL in data set [3]. Also, the PPB on Albumin was found to be 98.8%. The compound also showed a logD in data set [4] of 3.

For the compound `O=C(O)COc1ccc([C@H]2CC[C@]3(CC2)OOC2(O3)C3CC4CC(C3)CC2C4)cc1Cl` (stereo not given in full), the Activity result is given as “Non-Toxic” in the data set on U2OS; “Non-Toxic” in data set [6]; “Non-Toxic” with HEK-293T; “Non-Toxic” in the data set with HFF; 84% in the data set with Schistosoma mansoni [7]. Besides, the microsomal CLint is below 7 µL/min/mg in data set [5] and 8 µL/min/mg in data set [8]. Also, the solubility kinetic at 0.5 h in data set [2] is below 3.1 µg/mL; in data set [3], 3.1 to 6.3 µg/mL (≈ 6.91 to 14 µM). In addition, at Albumin, the PPB is on record as above 99.5%. The logD in [4] was 3.2.

For the compound `O=C(O)COc1ccc([C@H]2CC[C@]3(CC2)OOC2(O3)C3CC4CC(C3)CC2C4)cc1` (stereo not given in full), the Activity with Schistosoma mansoni [1] was found to be 84%; in the data set on Schistosoma mansoni [10] it was 80%; in the data set with Schistosoma japonicum [11] it was 69%; with Schistosoma haematobium, 86%. Further, the solubility kinetic at 0.5 h in data set [2] is below 1.6 µg/mL; in data set [3], 6.3 to 12.5 µg/mL (≈ 15.2 to 30.2 µM). The IC50 amounted to 44 µM with Schistosoma mansoni [9] and 39 µM with Schistosoma japonicum [12]. Further, the logD in data set [4] turned out to be 2.9.

Usually logD stands for the decadic logarithm of the distribution of all forms, ionised or not, between an organic phase and buffer at a given pH. Broadly, the IC50 is the point on the concentration scale where inhibition reaches its midpoint.
